Assay outcomes (PubChem BioAssay)
T cruzi repl: blocks replication of Trypanosoma cruzi; T. cruzi beta-gal in NIH3T3, luminescence, 90 h; inhibition, % (test concentration not listed); 300,000 tested, 1.4% active; AID 1885;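 active = mean inhibition across valid replicates above about 55%, limit read from the data; inconclusive = mean below that limit but half or more replicates reach it; inactive = mean below it, under half of replicates reach it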;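 note: signal also drops with host cell toxicity which is not excluded here; 0% = plate median of DMSO wells and 100% = zero luminescence signal; higher percent means less beta-gal luminescence so fewer parasites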
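Assay system: NIH/3T3 fibroblasts plus reporter T. cruzi. Amount: NIH/3T3 cells, 5,000 per well. Buffer or medium: DMEM, 2% fetal bovine serum. Doses: compound pinned at 50 nL/well, DMSO. Schedule: ≥90 h infection period, 3 h prior cell attachment. Signal: luminescent β-galactosidase signal after 60 min lysis. Read-out: parasite load inhibition, %.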
HSF-1 act: increases HSF-1 driven luciferase reporter signal | 300,000 tested, 1.7% active | NIH3T3-HGL HSF-1 luciferase reporter, MG132, 8 h; 100% = twice DMSO control signal | activation, % at 9 µM;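 active = mean replicate activation of at least 50% with a set share of replicates each reaching 50%; inconclusive = only one of those two conditions met; inactive = mean below 50% and too few replicates reaching it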;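 note: 0% = median of the neutral control wells and 100% = twice that signal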
Hsp70 activator: switches on Hsp70 transcription; HeLa Hsp70 promoter luciferase reporter, luminescence; scaled: vehicle 0, proteasome-inhibitor control 100%; activation, % at 10 µM; AID 1203; 200,000 tested, 0.04% active;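 active = activation above the mean across all tested compounds plus 3 SD, cutoff set per campaign, cut at about 5.5% in these data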;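 note: 100% = MG132 at 30 µM as the positive control and 0% = DMSO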
HSF1 inhib: HSF1 inhibition | NIH3T3-HGL HSE-luciferase, MG132-induced, luminescence 8 h; stronger effect = lower value | activity change, negative = inhibition, % at 7.5 µM (by protocol) | 300,000 tested, 0.77% active | AID 2098;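 active = more than half of replicate wells show activity change below -50%, luminescence cut by over half; inconclusive = some wells, but at most half, below -50%; inactive = no replicate well below -50%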;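 note: luciferase reports HSF-1 transcriptional activity via heat shock element; 0% = median of DMSO wells and -100% = zero luminescence signal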
Lmaj promast: reduces viability of Leishmania major promastigotes | resazurin fluorescence viability | inhibition, % at 10 µM | 200,000 tested, 9% active | AID 1063; in the data active = inhibition above about 50%;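 note: promastigotes grown with compound for 44 hours at 28 °C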
* marks the source's active call; other numbers are inactive results; ? = inconclusive; nt = no result shown. Shown is part of a subset that was picked to be rich in hits.

SMILES	T cruzi repl	HSF-1 act	Hsp70 activator	HSF1 inhib	Lmaj promast
Cc1nonc1C(=O)N/N=C/c1ccc(O)cc1O	-10	17	0	12	98*
COc1cc(O)oc1C=Nc1ccc(C(=O)O)cc1	-1	-64	0	-62*	-1
Fc1ccc(-c2noc(C3CCN(Cc4cccnc4)CC3)n2)cc1	36	10	0	10	94*
N=C1C(c2ccccc2)=C(O)CN1c1cccc(O)c1	4	-3	0	-2	-1
C/C(CC(=O)Nc1ccc(C)c(Cl)c1)=N\NC(=O)Cc1cnc(N)s1	-11	61*	0	27	-3
COc1cc(CN2CCCCC2)ccc1OCc1ccccc1	82*	17	nt	4	nt
CCOC(=O)c1cnc2sc3c(n2c1=O)CCCC3	nt	nt	0	nt	100*
COc1ccc(N2CCN(c3nc(Nc4ccc(F)cc4)nc(OC)n3)CC2)cc1	nt	nt	0	nt	-5
COc1ccc(/C=C/C(=O)c2cc(Br)ccc2OC(=O)c2ccco2)cc1OC	-6	18	-1	15	79*
CC(=O)c1cccc(NC(=S)NC(=O)c2cccc(C)c2)c1	13	64*	0	24	51*
Fc1ccccc1Cn1c2[n+](c3ccc(C(F)(F)F)cc31)CCCCC2	17	-6	0	-5	14
O=C(OCc1ccccc1)/C(=C/c1ccccc1Cl)NC(=O)c1ccco1	-10	4	nt	5	nt
CCCSCCCNC(=O)Cn1c(=O)c2cccn2c2ccccc21	6	6	nt	9	nt
CC1CCCN(C(=S)Nc2ccc(F)cc2)C1 (centres undefined)	-19	38	0	21	-1
NC(=O)Cn1c(S(=O)(=O)Cc2ccccc2)nc2ccccc21	-13	6	0	-7	-5
CN1CCN(CC(O)COc2ccc(Cl)cc2)CC1 (centres undefined)	25	-5	0	-5	86*
COC(=O)c1c(C)[nH]c(C(=O)/C=C/c2ccc(C)cc2)c1C	16	16	nt	4	nt
COc1ccc(C(=O)NC2CCCc3ccccc32)cc1S(=O)(=O)N1CCOCC1 (centres undefined)	1	7	0	1	15
CCOc1c(Cl)cc(CNc2ccc(N3CCCC3)cc2)cc1OC	63*	-18	0	-9	24
COC(=O)c1ccccc1NC(=S)NC(NC(=O)c1ccccc1[N+](=O)[O-])C(Cl)(Cl)Cl (centres undefined)	-6	-6	0	0	96*
CN(/N=C/c1ccc([N+](=O)[O-])o1)c1ccccc1	60*	31	0	31	71*
CCCCN(C(=O)C1CC1)C1CCS(=O)(=O)C1 (centres undefined)	-4	-3	nt	-10	nt
COc1ccc(/C=C(\NC(=O)c2ccccc2)C(=O)OCC2CCCN3CCCCC23)cc1OC (centres undefined)	23	8	0	1	73*
c1cncc(CNc2nc(-c3cccnc3)nc3ccccc23)c1	4	5	nt	1	nt
COC(=O)c1cccc(NC(=S)NC(C)C)c1	-4	0	0	-2	-3
SMILES	T cruzi repl	HSF-1 act	Hsp70 activator	HSF1 inhib	Lmaj promast
COc1ccc(/C=N/N2CCN(c3ccc(Cl)cc3)CC2)cc1O	22	15	nt	-7	nt
O=S(=O)(c1ccc(Br)cc1)N1CCCN(Cc2cccc(F)c2)CC1	8	6	0	-6	86*
Cc1ccc(S(=O)(=O)CC#CCOC(=O)c2ccc([N+](=O)[O-])cc2)cc1	-15	18	0	2	100*
CC(C)Oc1ccc(/C(O)=C2/C(=O)C(=O)N(CCN(C)C)C2c2cccs2)cc1 (centres undefined)	1	-1	0	4	-5
CCOC(=O)C(=O)N1CCC(C(=O)OCC)CC1	8	-2	nt	-8	nt
Oc1[nH]c2ccccc2c1N=NC(=S)N1CCOCC1	56*	87*	nt	56	nt
Cc1ccc(CN2CCSc3sccc3C2=O)cc1	-10	14	0	9	1
COc1ccc(/C(C)=N/NC2=NCCN2)cc1Cl	37	10	nt	-1	nt
COc1cc(/C=N/Nc2ncnc3sc4c(c23)CCC4)ccc1O	-5	-31	0	-13	39
O=C(COC(=O)c1n[nH]c2ccccc12)NC(=O)NC1CCCCC1	4	52*	0	24	24
COc1ccccc1C(=O)NC(=S)Nc1cccnc1Cl	-6	-28	nt	-22	nt
COc1ccccc1CNC(=O)c1csc(Cc2ccc(Cl)cc2)n1	13	100*	0	62	11
O=C(Nc1cccc(C(F)(F)F)c1)C(Sc1ncnc2ccccc12)c1ccccc1 (centres undefined)	9	48	0	25	27
Cc1cc(C)c2c(N)c(C(=O)Nc3ccccc3Cl)sc2n1	39	32	nt	0	nt
Cc1cccc(Cn2c(Cc3ccccc3)nc3ccccc32)c1	2	12	0	3	92*
CC1=C(C(=O)OCCOc2ccccc2)C(c2ccc(C)o2)C2=C(CC(C)(C)CC2=O)N1 (centres undefined)	25	7	0	9	32
CN1CCN(CCC(=O)N2c3ccccc3Sc3ccc(C(F)(F)F)cc32)CC1	27	12	0	-11	55*
Cc1ccc(N2C(=O)CC(C)(C)CC2=O)cc1Cl	-5	-3	nt	1	nt
COc1ccc2nc(NC(=O)C3CCCN(S(=O)(=O)c4cccc5nonc45)C3)sc2c1 (centres undefined)	26	7	0	-3	9
C=CCNC(=S)N/N=C/c1ccc(-c2cc(Cl)ccc2Cl)o1	17	-12	0	-14	5
Cc1cc(C)cc(NC(=S)N2CCC(NC(=O)C3CC3)CC2)c1	-15	7	nt	2	nt
COc1ccc(/C=N/NC(=O)C(=O)/C=C2\NC3(CCCC3)Cc3ccccc32)cc1	23	9	0	-2	29
COc1ccc(CCNC(=O)c2ccc(CNS(=O)(=O)c3cccc(Cl)c3)cc2)cc1OC	-8	60*	0	20	5
Cc1ccc(S(=O)(=O)Nc2ccccc2C(=O)Nc2nc(-c3ccc(F)cc3)cs2)cc1	-6	-6	0	-1	54*
Cc1nc2ccc(NC(=O)c3ccc([N+](=O)[O-])cc3[N+](=O)[O-])cc2s1	79*	-3	0	8	100*
COc1ccccc1-c1nn2c(-c3ccco3)nnc2s1	27	62*	1	44	67*
Cc1cc(=O)c(C(=O)O)nn1-c1ccccc1	-8	-2	0	-7	-5
COc1ccc(NC(=S)N(C)CC2COc3ccccc3O2)cc1 (centres undefined)	-4	11	0	8	5
